According to ChEMBL document CHEMBL3120138, “Glucocorticoid receptor modulators informed by crystallography lead to a new rationale for receptor selectivity, function, and implications for structure-based design” (J Med Chem, 2014):
Calls of active or inactive are those of the source. The rule behind the calls is not given here.

What was measured:
[1] = tested on: Rattus norvegicus; test: Antiinflammatory activity in Lewis rat collagen-induced arthritis model assessed as reduction of paw diameter AUC at 3 to 30 mg/kg, po administered for 15 days measured during compound dosing; type: functional, organism-based
Method in brief: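 Female Lewis rats received collagen injected at the tail base, and disease developed over 14 d. Responding rats (groups of n = 10) were then dosed orally once daily for the next 15 d. Ankle/paw diameter was measured throughout the live phase and summarised as AUC. Hindpaw histology was scored blind from 0 (normal) to 5 (vehicle-level). Statistics used Student's t test vs vehicle, p < 0.01.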

[2] = tested on: Rattus norvegicus; test: Antiinflammatory activity in po dosed Sprague-Dawley rat assessed as inhibition of carrageenan-induced paw edema incubated for 2 hrs prior to carrageenan challenge measured after 5 hrs […]; type: functional
[3] = Tmax in Lewis rat collagen-induced arthritis model at 3 to 30 mg/kg, po after 15 days; type: ADME, organism-based; design: dose 3-30 mg/kg, route oral; conditions: in vivo
[4] = Volume of distribution in Sprague-Dawley rat at 3 mg/kg, iv; type: ADME, organism-based; design: dose 3 mg/kg, route intravenous; conditions: in vivo
Method in brief: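 Cannulated male Sprague-Dawley rats, fasted overnight, given a single 3 mpk dose at t = 0. The iv vehicle was 20% microemulsion/80% DI water and the po vehicle CMC/tween in DI water. Plasma was analysed for parent compound by LC/MS-MS, and exposure, half-life, Vd, clearance and bioavailability were calculated.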

[5] = target: T1, Glucocorticoid receptor (Homo sapiens) (UniProt P04150); test: Transactivation of human glucocorticoid receptor expressed in HEK293 cells at 10 uM after 24 hrs by luciferase reporter gene assay relative to control; type: cell-based
T1 sequence (whole entry): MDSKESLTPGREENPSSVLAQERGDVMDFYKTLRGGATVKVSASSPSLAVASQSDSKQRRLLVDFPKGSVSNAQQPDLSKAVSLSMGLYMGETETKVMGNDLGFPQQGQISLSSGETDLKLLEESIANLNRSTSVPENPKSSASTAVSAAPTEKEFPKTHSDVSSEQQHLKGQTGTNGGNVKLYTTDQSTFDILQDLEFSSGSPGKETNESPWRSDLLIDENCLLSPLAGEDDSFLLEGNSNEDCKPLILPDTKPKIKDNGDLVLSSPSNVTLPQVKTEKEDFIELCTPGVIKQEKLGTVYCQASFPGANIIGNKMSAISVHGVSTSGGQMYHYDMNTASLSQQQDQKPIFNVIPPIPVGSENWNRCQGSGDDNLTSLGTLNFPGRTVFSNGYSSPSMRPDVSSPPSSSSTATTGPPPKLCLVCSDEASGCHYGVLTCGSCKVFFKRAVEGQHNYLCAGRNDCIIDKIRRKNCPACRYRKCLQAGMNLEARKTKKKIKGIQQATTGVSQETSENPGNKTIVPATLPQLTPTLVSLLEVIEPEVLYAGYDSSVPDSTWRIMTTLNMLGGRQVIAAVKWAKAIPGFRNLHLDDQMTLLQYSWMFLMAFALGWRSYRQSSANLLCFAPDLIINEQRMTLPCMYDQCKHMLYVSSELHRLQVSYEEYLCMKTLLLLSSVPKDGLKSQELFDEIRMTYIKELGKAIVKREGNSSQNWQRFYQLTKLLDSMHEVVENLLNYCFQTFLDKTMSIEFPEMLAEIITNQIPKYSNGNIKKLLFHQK
Method in brief: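 HEK293 cells were transfected in DMEM with 5% charcoal-stripped FBS, using a CMV-hGR plasmid and a luciferase reporter driven by 2×GRE plus the TK promoter. After overnight incubation, cells were replated and exposed to compound for 24 h, then lysed for luciferase readout.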

- Tmax [3]: 1 h
- Vd [4]: 7 L/kg
- Efficacy [5]: 53%
SMILES: CC/C(=C1\c2ccccc2OCc2cccc(OC)c21)c1cccc(NS(C)(=O)=O)c1
- Activity [1]: Active
- ED50 [2]: 2.8 mg/kg
